In ChEMBL document CHEMBL1123468, “Synthesis and antiviral activity of (E)-5-(2-bromovinyl)uracil and (E)-5-(2-bromovinyl)uridine” (1986):

System: E6SM
Assay: The concentration required to reduce the cytopathogenicity of HSV-1 (KOS) in E6SM cell culture by 50% in presence of 20 ug/mL concentrations of 6-aminothymine
Format: functional
Settings: Homo sapiens
In short: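 E6SM cells infected with HSV-1 (KOS), with 6-aminothymine or benzylacyclouridine added to the medium at the stated concentration. The value is the minimum concentration that reduces viral cytopathogenicity by 50%.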

Oc1ncc(/C=C/Br)c(O)n1
MIC50: > 400 µg/mL
